Measurements: ChEMBL document CHEMBL1128543, “Computer-aided design and synthesis of 5-substituted tryptamines and their pharmacology at the 5-HT1D receptor: discovery of compounds with potential anti-migraine properties” (J Med Chem, 1995)
pKd: −log10 of the molar value.

Columns and labels:
D(2) dopamine receptor = D(2) dopamine receptor (Rattus norvegicus, UniProt P61169); experiment: Binding affinity against Dopamine receptor D2 in rat striatum using [3H]-spiperone as radioligand; type: tissue-based
D(2) dopamine receptor, sequence (P61169 whole entry): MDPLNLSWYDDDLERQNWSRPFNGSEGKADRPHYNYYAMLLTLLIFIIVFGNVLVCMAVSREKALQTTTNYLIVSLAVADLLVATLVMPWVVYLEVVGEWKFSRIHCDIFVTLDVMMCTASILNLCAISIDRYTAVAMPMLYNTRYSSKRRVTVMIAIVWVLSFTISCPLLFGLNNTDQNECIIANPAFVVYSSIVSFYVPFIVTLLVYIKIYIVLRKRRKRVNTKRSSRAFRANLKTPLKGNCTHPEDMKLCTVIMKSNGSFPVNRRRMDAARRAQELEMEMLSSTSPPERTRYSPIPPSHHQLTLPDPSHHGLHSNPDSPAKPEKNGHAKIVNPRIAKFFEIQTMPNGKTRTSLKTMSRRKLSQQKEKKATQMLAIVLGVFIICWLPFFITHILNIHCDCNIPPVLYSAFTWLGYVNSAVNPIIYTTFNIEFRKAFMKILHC
Outline: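 Incubation was 30 min at 27 °C in Tris-HCl 50 mM/CaCl₂ 5 mM/0.1% ascorbate/10 mM pargyline buffer. Bound and free label were separated by filtration and counted by liquid scintillation. pK_i or pIC₅₀ is the mean of n ≥ 3.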

[1] = biological target: T1, 5-hydroxytryptamine receptor 1A (Homo sapiens) (UniProt P08908); experiment: Binding affinity against 5-hydroxytryptamine 1 receptor using rabbit jugular vein assay in the presence of endothelium; settings: Oryctolagus cuniculus; target entry is the homologue from another species
T1 sequence (whole entry): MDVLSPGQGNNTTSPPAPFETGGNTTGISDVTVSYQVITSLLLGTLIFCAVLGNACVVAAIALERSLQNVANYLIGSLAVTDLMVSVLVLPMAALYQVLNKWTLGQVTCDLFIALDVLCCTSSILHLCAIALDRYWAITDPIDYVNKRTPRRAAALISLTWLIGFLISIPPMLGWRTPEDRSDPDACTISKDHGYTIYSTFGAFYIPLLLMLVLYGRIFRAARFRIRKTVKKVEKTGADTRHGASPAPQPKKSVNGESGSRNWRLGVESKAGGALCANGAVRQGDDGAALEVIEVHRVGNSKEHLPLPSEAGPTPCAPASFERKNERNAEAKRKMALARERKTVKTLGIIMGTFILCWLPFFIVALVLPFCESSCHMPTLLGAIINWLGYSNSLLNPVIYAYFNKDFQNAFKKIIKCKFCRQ

[2] = biological target: Serotonin 3 (5-HT3) receptor (Homo sapiens) (UniProt P46098+A5X5Y0+O95264+Q70Z44+Q8WXA8); experiment: Binding affinity against 5-hydroxytryptamine 3 receptor […]; type: cell-based; settings: Oryctolagus cuniculus
[3] = biological target: T2, Muscarinic acetylcholine receptor M2 (Homo sapiens) (UniProt P08172); experiment: Binding affinity against Muscarinic acetylcholine receptor M2 using rabbit saphenous vein assay.; type: tissue-based; settings: Oryctolagus cuniculus, target entry is the homologue from another species
T2 sequence (whole entry): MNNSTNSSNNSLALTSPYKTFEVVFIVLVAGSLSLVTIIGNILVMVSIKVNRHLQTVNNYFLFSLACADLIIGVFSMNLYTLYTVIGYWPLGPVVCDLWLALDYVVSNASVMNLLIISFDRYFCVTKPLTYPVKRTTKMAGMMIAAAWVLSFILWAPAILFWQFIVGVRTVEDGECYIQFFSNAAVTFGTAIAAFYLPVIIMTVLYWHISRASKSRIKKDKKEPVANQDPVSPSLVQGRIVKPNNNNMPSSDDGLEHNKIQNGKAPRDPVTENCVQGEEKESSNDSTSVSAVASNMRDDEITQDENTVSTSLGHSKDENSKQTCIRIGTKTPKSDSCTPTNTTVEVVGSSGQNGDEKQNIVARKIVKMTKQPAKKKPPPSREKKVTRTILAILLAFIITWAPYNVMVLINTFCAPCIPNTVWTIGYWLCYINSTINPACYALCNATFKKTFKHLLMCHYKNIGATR

Oryctolagus cuniculus [4] = species on record: Oryctolagus cuniculus; experiment: Binding affinity against 5-hydroxytryptamine 1 receptor using rabbit saphenous vein assay.; type: tissue-based
Outline: (§1)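 Male New Zealand White rabbit saphenous vein rings (4–5 mm) in Krebs–Henseleit at 37 °C, pH 7.4, gassed with 95% O₂:5% CO₂, under 2 g passive force. Tissues got 30 min pargyline (500 μM) and phenoxybenzamine (0.3 μM), then were washed and checked with 1 μM 5-HT. A cumulative 5-HT curve was followed 60 min later by a test agonist curve. Potency is p[A₅₀]; α is test max/5-HT max; n ≥ 3.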

[5] = biological target: 5-hydroxytryptamine receptor 1D (Homo sapiens) (UniProt P28221); experiment: The compound was tested for intrinsic activity against 5-HT1D receptor; settings: Oryctolagus cuniculus
5-hydroxytryptamine receptor 1D (Homo sapiens), sequence (P28221 whole entry): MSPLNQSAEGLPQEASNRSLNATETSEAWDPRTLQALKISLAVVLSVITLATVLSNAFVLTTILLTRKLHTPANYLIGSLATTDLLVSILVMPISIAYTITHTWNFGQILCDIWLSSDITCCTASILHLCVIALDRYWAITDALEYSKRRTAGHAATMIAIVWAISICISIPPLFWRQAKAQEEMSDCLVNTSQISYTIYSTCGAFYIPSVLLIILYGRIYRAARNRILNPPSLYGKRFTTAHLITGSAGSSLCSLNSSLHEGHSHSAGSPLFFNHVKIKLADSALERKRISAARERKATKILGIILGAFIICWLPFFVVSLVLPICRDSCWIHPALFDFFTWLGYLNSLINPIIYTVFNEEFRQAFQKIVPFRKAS
Outline: (§2)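 Rabbit saphenous vein rings (male New Zealand White; 4–5 mm) mounted on tungsten wires in Krebs–Henseleit buffer, pH 7.4, 37 °C, gassed with 95% O2/5% CO2, at 2 g passive force. Pretreated for 30 min with pargyline (500 μM) and phenoxybenzamine (0.3 μM), then washed. Cumulative 5-HT curve, then after 60 min a test agonist curve. Potency is p[A50]; α is test maximum/5-HT maximum; n ≥ 3.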

Oryctolagus cuniculus [6] = species on record: Oryctolagus cuniculus; experiment: Binding affinity against 5-hydroxytryptamine 1D receptor using rabbit saphenous vein assay.; type: tissue-based; outline: as §1
[7] = biological target: Adrenergic receptor alpha-2 (Homo sapiens) (UniProt P08913+P18825+P18089); settings: Oryctolagus cuniculus; Saphenous vein
Oryctolagus cuniculus [8] = species on record: Oryctolagus cuniculus; experiment: Binding affinity against 5-hydroxytryptamine 4 receptor using rabbit saphenous vein assay.; type: tissue-based
[9] = biological target: D(1A) dopamine receptor (Homo sapiens) (UniProt P21728); experiment: Binding affinity was evaluated by Dopamine receptor D1 agonism in the calf striatum by displacing SCH 23390; type: tissue-based; settings: Oryctolagus cuniculus
D(1A) dopamine receptor (Homo sapiens), sequence (P21728 whole entry): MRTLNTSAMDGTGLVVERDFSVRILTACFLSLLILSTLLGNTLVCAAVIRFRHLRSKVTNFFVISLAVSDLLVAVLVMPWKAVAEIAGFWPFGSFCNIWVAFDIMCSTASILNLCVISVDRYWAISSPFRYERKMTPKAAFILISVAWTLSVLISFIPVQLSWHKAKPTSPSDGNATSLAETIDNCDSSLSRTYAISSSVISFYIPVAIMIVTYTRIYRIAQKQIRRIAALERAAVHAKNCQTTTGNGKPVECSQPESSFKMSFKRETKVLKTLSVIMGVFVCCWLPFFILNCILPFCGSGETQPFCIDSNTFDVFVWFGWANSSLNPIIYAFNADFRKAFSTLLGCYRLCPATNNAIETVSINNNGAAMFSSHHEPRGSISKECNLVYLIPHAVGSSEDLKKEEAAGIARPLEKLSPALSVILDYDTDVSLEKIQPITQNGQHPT

[10] = biological target: 5-hydroxytryptamine receptor 2A (Homo sapiens) (UniProt P28223); settings: Oryctolagus cuniculus
5-hydroxytryptamine receptor 2A (Homo sapiens), sequence (P28223 whole entry): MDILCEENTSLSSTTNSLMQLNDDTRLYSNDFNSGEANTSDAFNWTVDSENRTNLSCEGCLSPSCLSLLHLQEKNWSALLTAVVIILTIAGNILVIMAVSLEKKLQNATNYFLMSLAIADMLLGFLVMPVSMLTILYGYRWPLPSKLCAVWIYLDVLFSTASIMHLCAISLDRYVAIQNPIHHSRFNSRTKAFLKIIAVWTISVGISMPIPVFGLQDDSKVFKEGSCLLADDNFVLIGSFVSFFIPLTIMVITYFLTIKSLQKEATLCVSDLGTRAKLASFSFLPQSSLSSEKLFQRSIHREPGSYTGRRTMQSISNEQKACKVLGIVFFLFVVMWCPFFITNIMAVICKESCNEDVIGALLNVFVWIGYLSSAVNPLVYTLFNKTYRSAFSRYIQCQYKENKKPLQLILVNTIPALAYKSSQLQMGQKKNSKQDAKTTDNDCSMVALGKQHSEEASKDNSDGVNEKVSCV

[11] = biological target: 5-hydroxytryptamine receptor 1D (Homo sapiens) (UniProt P28221); experiment: The compound was tested for binding affinity against 5-HT1D receptor; settings: Oryctolagus cuniculus; outline: as §2

pKd (D(2) dopamine receptor): 10.40 | p[A50] [1]: 6.45 | p[A50] [2]: < 4.5 | p[A50] [3]: < 4.5 | p[A50] (Oryctolagus cuniculus [4]): 6.8 | Intrinsic activity [5]: 0.77 | p[A50] (Oryctolagus cuniculus [6]): < 4.5 | p[A50] [7]: 4.1 | p[A50] (Oryctolagus cuniculus [8]): 5.3 | p[A50] [9]: < 4 | p[A50] [10]: 6.6 | p[A50] [11]: 6.8
Structure (SMILES): CN(C)CCc1c[nH]c2ccc(C[C@H]3COC(=O)N3)cc12 [ZOLMITRIPTAN]
